ChEMBL document CHEMBL1131236, “Antitumor agents. 185. Synthesis and biological evaluation of tridemethylthiocolchicine analogues as novel topoisomerase II inhibitors” (J Med Chem, 1998)
≈ marks a conversion by molar mass, not a printed value.

Key:
A549 [1] = assay: In vitro growth inhibition of A549, lung carcinoma.; type: functional, cell-based; details: Homo sapiens
In short: (§1)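 Human tumor lines screened in-house: KB, A549, MCF-7, CAKI-1 and SK-MEL-2. Read-out was SRB staining with absorbance at 562 nm.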

A549 [2] = assay: In vitro percent inhibition of A549, lung carcinoma.; type: functional, Homo sapiens
CAKI-1 [3] = assay: In vitro growth inhibition of CAKI-1, Kidney carcinoma; type: functional, cell-based; details: Homo sapiens; in short: as §1
KB [4] = assay: In vitro growth inhibition of KB, epidermoid carcinoma of the nasopharynx.; type: functional, cell-based; details: Homo sapiens; in short: as §1
MCF7 [5] = assay: (§2) In vitro growth inhibition of MCF-7, breast adenocarcinoma.; type: functional, cell-based; details: Homo sapiens; in short: as §1
SK-MEL-2 [6] = assay: In vitro percent inhibition of SK-MEL-2 cells, malignant melanoma.; type: functional, Homo sapiens; design: concentration or dose not given beside the values
SK-MEL-2 [7] = assay: In vitro growth inhibition of SK-MEL-2, malignant melanoma.; type: functional, cell-based; details: Homo sapiens; in short: as §1
DNA topoisomerase II [8] = target: T1, DNA topoisomerase II (Homo sapiens, UniProt P11388+Q02880); assay: In vitro inhibitory activity at 100 uM against topoisomerase II measured as ATP-dependent unknotting of P4 DNA compared to enzyme and DNA control.; type: protein assay
Tubulin = type: protein-complex assay
CAKI-1 [9] = assay: (§3) In vitro percent inhibition of CAKI-1, Kidney carcinoma; type: functional, Homo sapiens; design: concentration or dose not given beside the values
[10] = target: T2, DNA topoisomerase 1 (Homo sapiens) (UniProt P11387); assay: In vitro inhibitory activity at 100 uM against topoisomerase I measured as ATP-independent relaxation of supercoiled plasmid DNA compared to enzyme and DNA control.
T2 sequence (whole entry): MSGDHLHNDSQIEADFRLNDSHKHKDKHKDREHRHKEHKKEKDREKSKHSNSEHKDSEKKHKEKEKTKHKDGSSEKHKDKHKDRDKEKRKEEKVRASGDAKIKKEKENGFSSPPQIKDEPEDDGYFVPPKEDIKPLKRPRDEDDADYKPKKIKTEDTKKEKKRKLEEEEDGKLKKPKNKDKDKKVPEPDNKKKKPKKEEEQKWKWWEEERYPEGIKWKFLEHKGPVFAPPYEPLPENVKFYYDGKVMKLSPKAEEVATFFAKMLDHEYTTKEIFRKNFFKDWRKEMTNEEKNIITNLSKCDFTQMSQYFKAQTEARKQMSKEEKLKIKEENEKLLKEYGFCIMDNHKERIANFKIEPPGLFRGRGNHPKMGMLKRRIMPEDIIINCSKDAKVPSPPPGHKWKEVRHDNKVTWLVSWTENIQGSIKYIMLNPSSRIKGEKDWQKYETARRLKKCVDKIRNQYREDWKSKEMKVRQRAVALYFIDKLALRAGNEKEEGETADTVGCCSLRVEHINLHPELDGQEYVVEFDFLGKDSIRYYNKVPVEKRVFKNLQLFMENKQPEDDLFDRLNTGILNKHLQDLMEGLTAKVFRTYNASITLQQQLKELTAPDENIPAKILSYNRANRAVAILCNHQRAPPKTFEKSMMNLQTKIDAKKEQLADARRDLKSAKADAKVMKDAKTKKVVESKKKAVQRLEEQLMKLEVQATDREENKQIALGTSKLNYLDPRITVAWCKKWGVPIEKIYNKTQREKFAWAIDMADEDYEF

DNA topoisomerase II [11] = target: T1, DNA topoisomerase II; assay: (§4) In vitro activity against mammalian topoisomerase II measured as ATP-dependent unknotting of P4 DNA compared to enzyme and DNA control; type: protein assay
In short: (§5)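 Topo II inhibition read as ATP-dependent unknotting of P4 DNA, compared with enzyme-only and DNA-only control reactions.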

KB [12] = assay: In vitro epidermoid carcinoma of the nasopharynx; type: functional, Homo sapiens; in short: as §1
KB [13] = assay: In vitro growth inhibition of KB, epidermoid carcinoma of the nasopharynx; type: functional, cell-based; details: Homo sapiens; in short: as §1
Tubulin alpha chain = Tubulin alpha chain (Sus scrofa, UniProt P02550); assay: In vitro inhibition of mammalian tubulin polymerization by 50%; Inactive
Chain of Tubulin alpha chain (P02550 whole entry, looked up): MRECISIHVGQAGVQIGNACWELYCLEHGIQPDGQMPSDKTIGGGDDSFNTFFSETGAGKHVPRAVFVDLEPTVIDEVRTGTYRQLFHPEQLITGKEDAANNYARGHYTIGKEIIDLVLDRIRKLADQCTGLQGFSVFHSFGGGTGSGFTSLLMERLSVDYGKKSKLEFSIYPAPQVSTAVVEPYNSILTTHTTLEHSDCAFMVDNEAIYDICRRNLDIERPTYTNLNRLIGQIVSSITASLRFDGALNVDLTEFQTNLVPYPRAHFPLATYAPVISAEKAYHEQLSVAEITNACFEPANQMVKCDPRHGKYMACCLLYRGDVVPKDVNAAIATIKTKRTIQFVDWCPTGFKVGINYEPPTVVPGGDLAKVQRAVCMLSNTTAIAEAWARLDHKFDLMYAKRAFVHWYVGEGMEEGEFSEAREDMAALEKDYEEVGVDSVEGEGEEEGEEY

A549 (Homo sapiens) = assay: In vitro percent inhibition of A549, lung carcinoma
CAKI-1 [14] = assay: as §3; type: functional, Homo sapiens
KB [15] = assay: In vitro percent inhibition of KB, epidermoid carcinoma of the nasopharynx.; type: functional, Homo sapiens
MCF7 [16] = assay: In vitro percent inhibition of MCF-7, breast adenocarcinoma.; type: functional, Homo sapiens
SK-MEL-2 [17] = assay: In vitro percent inhibition of SK-MEL-2, malignant melanoma.; type: functional, Homo sapiens
MCF7 [18] = assay: as §2; type: functional, Homo sapiens; in short: as §1
CAKI-1 [19] = assay: In vitro percent inhibition of growth of CAKI-1, Kidney carcinoma; type: functional, Homo sapiens
SK-MEL-2 [20] = assay: In vitro growth inhibition of SK-MEL-2, malignant melanoma; type: functional, cell-based; details: Homo sapiens; in short: as §1
SK-MEL-2 [21] = assay: In vitro percent inhibition of growth of SK-MEL-2, malignant melanoma; type: functional, Homo sapiens
DNA topoisomerase II [22] = target: T1, DNA topoisomerase II; assay: as §4; type: protein assay; details: concentration not given here; in short: as §5
[23] = target: T2, DNA topoisomerase 1 (Homo sapiens); assay: In vitro inhibition against topoisomerase I activity Measured as ATP independent relaxation of supercoiled plasmid DNA compared to enzyme and DNA control reaction relative to Camptothecin (100 uM)
In short: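 Topo I inhibition read as ATP-independent relaxation of supercoiled plasmid DNA, compared with enzyme and DNA control reactions. Camptothecin at 100 μM was the positive control.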

SMILES | EC50 (A549 [1]) | EC50 (KB [4]) | EC50 (MCF7 [5]) | EC50 (SK-MEL-2 [7]) | inhibition (DNA topoisomerase II [8]) | IC50 (Tubulin) | inhibition [10] | EC50 (CAKI-1 [3]) | Inhibition (CAKI-1 [9]) | further results
CSc1ccc2c(cc1=O)[C@@H](NC(=O)c1cc(O)c(O)c(O)c1)CCc1cc(O)c(O)c(O)c1-2 | > 9.6 µg/mL | 9.6 µg/mL (≈ 19.9 µM) | 8.6 µg/mL (≈ 17.8 µM) | > 9.6 µg/mL | 100% | > 40 µM | 100% | > 9.6 µg/mL | 29% | Inhibition (A549 [2]): 30%; Inhibition (SK-MEL-2 [6]): 30%
COc1cc2c(c(OC)c1OC)-c1ccc(OC)c(=O)cc1[C@@H](NC(C)=O)CC2 [COLCHICINE] | 0.022 µg/mL (≈ 0.0551 µM) | 0.002 µg/mL (≈ 0.00501 µM) | > 0.4 µg/mL | 0.008 µg/mL (≈ 0.02 µM) |  |  |  | 0.4 µg/mL (≈ 1 µM) |  | 
COc1c(O)c(O)cc2c1-c1ccc(SC)c(=O)cc1[C@@H](NC(C)=O)CC2 |  |  |  |  |  |  |  |  |  | IC50 (DNA topoisomerase II [11]): 38 µM
CSc1ccc2c(cc1=O)[C@@H](NC(=O)c1ccccc1[N+](=O)[O-])CCc1cc(O)c(O)c(O)c1-2 |  |  |  |  | 100% | > 40 µM | 0% |  |  | 
CSc1ccc2c(cc1=O)[C@@H](NC(=O)C13CCC(C)(C(=O)O1)C3(C)C)CCc1cc(O)c(O)c(O)c1-2 (stereo partly drawn) |  |  |  |  | 0% | > 40 µM | 0% |  |  | 
COc1cc([C@@H]2c3cc4c(cc3[C@@H](O[C@@H]3O[C@@H]5CO[C@@H](C)O[C@H]5[C@H](O)[C@H]3O)[C@H]3COC(=O)[C@H]23)OCO4)cc(OC)c1O [ETOPOSIDE] |  |  |  |  |  |  |  |  |  | IC50 (Tubulin alpha chain): Not Active
CSc1ccc2c(cc1=O)[C@@H](NC(=O)c1ccc(CBr)cc1)CCc1cc(O)c(O)c(O)c1-2 |  |  |  |  | 100% | > 40 µM | 0% |  |  | 
CSc1ccc2c(cc1=O)[C@@H](NC(=O)c1ccc(N)cc1)CCc1cc(O)c(O)c(O)c1-2 | > 18 µg/mL | > 18 µg/mL | 14.8 µg/mL (≈ 32.9 µM) | > 18 µg/mL |  |  |  | > 18 µg/mL | 13% | Inhibition (KB [12]): 35%; Inhibition (SK-MEL-2 [6]): 0%; Inhibition (A549 (Homo sapiens)): 39%
CCC(=O)Oc1cc2c(c(OC(=O)CC)c1OC(=O)CC)-c1ccc(SC)c(=O)cc1[C@@H](NC(=O)c1ccc([N+](=O)[O-])cc1)CC2 | > 25.9 µg/mL | 12.3 µg/mL (≈ 19 µM) | > 12.9 µg/mL | 12.9 µg/mL (≈ 19.9 µM) | 0% | > 40 µM | 0% | > 25.9 µg/mL | 16% | Inhibition (A549 [2]): 29%; Inhibition (MCF7 [18]): 40%
COC(=O)Oc1cc2c(c(OC(=O)OC)c1OC(=O)OC)-c1ccc(SC)c(=O)cc1[C@@H](NC(=O)c1ccc([N+](=O)[O-])cc1)CC2 | 24.2 µg/mL (≈ 37 µM) | 6.5 µg/mL (≈ 9.93 µM) | 13.1 µg/mL (≈ 20 µM) |  |  | > 40 µM |  | > 26.2 µg/mL |  | Inhibition (CAKI-1 [19]): 38%; EC50 (SK-MEL-2 [20]): > 26.2 µg/mL; Inhibition (SK-MEL-2 [21]): 44%; inhibition (DNA topoisomerase II [22]): 0%; inhibition [23]: 0%

Further lines, with some results ahead:

EC50 (A549 [1]) | EC50 (KB [4]) | EC50 (MCF7 [5]) | EC50 (SK-MEL-2 [7]) | inhibition (DNA topoisomerase II [8]) | IC50 (Tubulin) | inhibition [10] | SMILES | EC50 (CAKI-1 [3]) | Inhibition (CAKI-1 [9]) | further results
 |  |  |  | 100% | > 40 µM | 0% | CCCCCC(=O)N[C@H]1CCc2cc(O)c(O)c(O)c2-c2ccc(SC)c(=O)cc21 |  |  | 
 |  | 13.6 µg/mL (≈ 36.4 µM) |  |  |  |  | CSc1ccc2c(cc1=O)[C@@H](NC(C)=O)CCc1cc(O)c(O)c(O)c1-2 |  | 22% | Inhibition (KB [12]): 0%; EC50 (KB [13]): > 17.8 µg/mL; Inhibition (SK-MEL-2 [6]): 0%; IC50 (DNA topoisomerase II [11]): 9 µM
> 13.2 µg/mL | > 13.2 µg/mL | > 13.2 µg/mL | > 13.2 µg/mL | 100% |  | 0% | Br.CSc1ccc2c(cc1=O)[C@@H](N)CCc1cc(O)c(O)c(O)c1-2 | > 13.2 µg/mL |  | Inhibition (A549 [2]): 0%; Inhibition (CAKI-1 [14]): 2%; Inhibition (KB [15]): 0%; Inhibition (MCF7 [16]): 23%; Inhibition (SK-MEL-2 [17]): 0%
